Assay results of several laboratories.
Target: Serine/threonine-protein kinase PLK3 (PLK3, Homo sapiens, UniProt Q9H4B4)

| Structure (SMILES) | effect on | mode | technique | tested at | endpoint | result |
| --- | --- | --- | --- | --- | --- | --- |
| C1=C/COCc2cc(ccc2OCCN2CCCC2)Nc2nccc(n2)-c2cccc(c2)COC/1 | binding |  |  | 0.1 µM | remaining binding | 99% |
| C#Cc1cc(-c2cc(Nc3nc(N[C@@H](C)c4ccc(F)cn4)ncc3Cl)n[nH]2)ccc1C=O | enzyme activity | inhibitor |  | 0.2 µM | inhibition | 12.9% |
| C#Cc1cnc(Nc2ccnc(CO)c2)nc1Nc1ccccc1S(C)(=O)=NC#N (stereo not shown) | cell-free assay |  |  | 1 µM | remaining signal | 34% |
| N#Cc1ccc(NC(=O)Nc2ccccc2)cc1 | cell-free assay |  | competition with immobilised ligand | 25 µM | remaining binding | 88% |
| COc1ccc2[nH]c3c4[nH]c5ccc(OC)cc5c4c4c(c3c2c1)C(=O)NC4=O | binding |  |  | 1 µM | remaining binding | 88% |
| C=CC(=O)N1CCC([C@@H]2CCNc3c(C(N)=O)c(-c4ccc(Oc5ccccc5)cc4)nn32)CC1 | enzyme activity | inhibitor |  | 1 µM | inhibition | 2% |
| CCCCC(=O)Nc1ccc(-c2ccc3ncn(CCC)c(=O)c3c2)cn1 | binding |  | competition with immobilised ligand | 0.5 µM | remaining binding | 98% |
| COc1ccc2oc(-c3ccc4nc(N)oc4c3)c/c(=N\c3ccccc3NC(=O)CCN)c2c1 | binding |  |  | 1 µM | remaining binding | 101% |
| C[C@H]1CC[C@H](n2c3cnccc3c3cnc(Nc4ccc5c(n4)CCN(C(=O)CO)C5)nc32)CC1 | cell-free assay |  |  | 1 µM | remaining signal | 100% |
| CC#CC(=O)N1CCC[C@H]1c1nc(-c2ccc(C(=O)Nc3ccccn3)cc2)c2c(N)nccn12 | enzyme activity | inhibitor |  | 1 µM | inhibition | 0% |
